# Compound activity: PubChem BioAssay, Broad Institute
# SR-BI DiI inh = mouse SR-BI HDL lipid transfer inhibition. AID 488896. ldlA[mSR-BI] CHO cells, DiI-HDL uptake fluorescence, 3 h. inhibition, % at 12.5 µM. Q61009. hit rate 0.96% among 320,000;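 active = mean replicate inhibition of at least 70% and a set share of replicates each scoring 70 or more; inconclusive = meets just one of the two criteria; inactive = fails both criteria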;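 note: 0% = median of neutral control wells and 100% = median of positive control wells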
# Target sequence (Q61009 whole entry, looked up): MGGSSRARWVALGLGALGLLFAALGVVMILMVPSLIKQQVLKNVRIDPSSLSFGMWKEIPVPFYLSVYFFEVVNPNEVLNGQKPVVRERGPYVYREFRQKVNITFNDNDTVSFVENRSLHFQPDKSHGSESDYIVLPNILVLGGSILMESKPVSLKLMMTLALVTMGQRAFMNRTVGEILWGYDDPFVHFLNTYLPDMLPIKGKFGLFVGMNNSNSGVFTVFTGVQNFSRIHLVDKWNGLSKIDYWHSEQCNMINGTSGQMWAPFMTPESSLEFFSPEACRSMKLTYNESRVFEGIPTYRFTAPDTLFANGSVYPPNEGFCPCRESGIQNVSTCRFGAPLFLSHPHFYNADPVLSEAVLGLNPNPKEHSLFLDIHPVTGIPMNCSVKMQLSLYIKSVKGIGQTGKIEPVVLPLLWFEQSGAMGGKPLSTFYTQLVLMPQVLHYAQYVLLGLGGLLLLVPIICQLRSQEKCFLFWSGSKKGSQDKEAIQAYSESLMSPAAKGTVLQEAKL
# Ecoli rRNA inh = inhibits bacterial ribosomal RNA function over humanized ribosomes. E. coli WT GFP vs humanized-ribosome RFP mutants, fluorescence, 24 h; active compounds read low; DMSO median 0, no signal -100. GFP signal change (wild-type ribosome), % (concentration not given with the values). hit rate 1.6% among 350,000;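 active = significant combined selectivity score with lowered wild-type GFP, culture density cut under 30%, mutant RFP and density less affected; inactive = any of these conditions unmet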
# PvdQ acylase = P. aeruginosa PvdQ acylase inhibition | purified PvdQ acylase, fluorescence plate reader | inhibition, % at 10 µM | hit rate 0.063% among 340,000 | AID 488965; in the data active = inhibition above about 30%, passing the limit was not always enough; inconclusive = no clear call, values can overlap the other calls;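 note: 0% = vehicle neutral wells and 100% = reference inhibitor wells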
# dFosB activator = activators of mouse delta FosB homodimer | purified delta FosB, TAMRA-CDK5 oligo fluorescence polarization; percent of positive-control signal above neutral wells | activation, % at 25 µM | hit rate 0.99% among 340,000;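 active = mean activation above about 17%, with every replicate also reaching it, limit read from the data, passing the limit was not always enough; inconclusive = only one of the two conditions met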
# Xi reactivation = reactivates the inactive X chromosome in mouse fibroblasts; XiGFP mouse fibroblasts, % GFP-positive cells imaging, 3 d; cells co-treated with 5-aza-dC sensitizer; scaled so ellipticine positive control = 100%; activation, % at 7.58 µM; hit rate 0.055% among 360,000;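 active = mean normalized replicate activation at least 10% and every replicate at or above 10%; inconclusive = only one of the two criteria met; inactive = mean below 10% and not all replicates reach 10%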;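 note: 0% = median of on-plate neutral control wells and 100% = ellipticine 6 µM median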
#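 System: 68-5-11 XiGFP fibroblast line | Buffer or medium: DMEM containing 5-aza-dC | Compound: Single point | Times: Compounds 3 days, fix/stain 15 min at room temperature | Benchmarks: Positive control ellipticine, 6 µM final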
# SR-BI uptake up = SR-BI HDL lipid transfer activation. CHO ldlA[mSR-BI] cells, DiI-HDL uptake fluorescence, 3 h; 100 = double the neutral-control signal. activation, % at 12.5 µM. hit rate 0.096% among 320,000;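 active = mean replicate activation of at least 60% and every replicate at or above 60%; inconclusive = mean or all-replicate condition met, but not both; inactive = mean below 60% and not all replicates reaching 60%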;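 note: 0% = median plate neutral-control signal and 100% = twice that signal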
#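 System: CHO ldlA[mSR-BI] cells / Medium: HEPES-buffered (25 mM, pH 7.4) F12 plus 0.5% BSA / Probe or stimulus: labelled HDL, 10 µg/mL / Doses: single compound concentration, delivered by pin transfer / Schedule: 3 h, 37 °C / Measured by: DiI fluorescence, bottom read / Measure: cell-associated DiI fluorescence as measure of HDL uptake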
# * marks the source's active call; other numbers are inactive results; i = inactive; u = inconclusive; x = not tested or not shown. Sampled rows, rich in hits. Any-hit rate of the full collection: about 2.6%.
SMILES,SR-BI DiI inh,Ecoli rRNA inh,PvdQ acylase,dFosB activator,Xi reactivation,SR-BI uptake up
COc1ccc(OC)c(NC(=O)COC(=O)/C=C/c2c(C)nn(C3CCS(=O)(=O)C3)c2Cl)c1 (stereo unspecified),7.3,x,-5.5,-3.5,x,-7.3
Nc1nc(-c2ccc(Cl)cc2)nc(-c2ccc(Cl)cc2)n1,-0.9,8.5,-4.5,14.5,-0.2,0.9
CCn1c2ccccc2c2cc(CNCCCN3CCOCC3)ccc21,-7.9,2.2,-22.7,7.3,0.1,7.9
CN1CCC(=NNc2ncnc3sc4c(c23)CCCC4)CC1,12.9,3.9,2.4,-12.1,0.6,-13.0
O=C(Nc1ncc([N+](=O)[O-])s1)c1cccc([N+](=O)[O-])c1,-6.1,-3.3,39.5*,5.0,0.0,6.1
CCc1noc(C)c1C(=O)Nc1nc(-c2ccc(Cl)cc2Cl)c(C)s1,75.0*,x,-12.8,-7.3,x,-75.0
O=S(=O)(c1cccc(F)c1)N1CCC(CO)(Cc2cccc(F)c2)CC1,13.0,-30.2,0.3,-9.9,0.1,-13.0
O=S(=O)(c1cccc(COc2ccc(Cl)cc2Cl)c1)N1CCOCC1,71.8*,0.2,6.6,-2.4,0.0,-71.8
Cc1cccc(C)c1NC(=S)Nc1ccc(F)cc1,15.6,10.8,-1.4,-4.7,0.0,-15.6
COc1ccc(Nc2nnc(-c3ccc(N4CCOCC4)c([N+](=O)[O-])c3)c3ccccc23)cc1,78.6*,x,-1.2,5.4,x,-78.6
COc1cccc(C(=O)CSc2nnc(COc3cccc4cccnc34)o2)c1,4.8,-35.0*,-6.6,-11.7,x,-4.8
CC(C)(C)NS(=O)(=O)c1ccc(NC(=O)c2cc(-c3ccccc3)nc3ccccc23)cc1,37.0,x,7.3,4.8,x,-37.0
CCc1ccc(/C=N/NC(=O)c2cc(C3CC3)nc3ccc(Br)cc23)s1,87.1*,x,-11.2,-6.1,x,-87.1
COc1ccc(NC(=O)C2CCCN2C(=O)NC2CCCCC2)cc1OC (stereo unspecified),-17.1,x,0.7,0.6,x,17.1
COc1ccccc1NC(=O)N1C[C@H](O)COC[C@@H]2O[C@H](CC(=O)N3CCC(Cc4ccccc4)CC3)CC[C@H]21,x,-24.6,x,x,0.1,x
NNC(=O)c1ccc(CSc2cccc3cccnc23)cc1,34.0,-5.8,9.0,-2.0,-0.1,-34.0
O=C(O)CC1NC(=O)N(C2CCCCC2)C1=O (stereo unspecified),6.9,23.0,-6.1,-2.6,-0.1,-6.9
CC1=C(C(=O)OCc2ccccc2)C(c2ccccc2Br)NC(=O)N1 (stereo unspecified),7.2,-34.4*,-11.1,-9.5,0.1,-7.2
COc1ccc(NS(=O)(=O)c2cccc(C(=O)NNC(=O)c3ccccc3O)c2)cc1,72.3*,-18.0,-0.4,-6.9,0.4,-72.3
COc1cc2c(cc1NC(=O)Cc1ccc(C)cc1)oc1ccccc12,71.7*,15.7,-5.8,-2.3,0.3,-71.7
Cn1nc(C(=O)NNc2c(F)c(F)cc(F)c2F)c2ccccc2c1=O,51.1,-20.8*,-7.8,2.1,0.0,-51.1
CCCCn1c(N)c(N(CC)C(=O)CSc2nnc(-c3ccco3)n2CC)c(=O)[nH]c1=O,2.4,3.8,-7.0,-5.0,0.0,-2.4
Cc1cc(C(=O)N2CCC(Cc3ccccc3)CC2)ccc1[N+](=O)[O-],20.5,-31.0*,15.0,-10.8,x,-20.5
CCN(CC)c1cc(C)c2cc(NC(=O)c3ccc(Br)o3)ccc2n1,73.3*,x,-8.8,-31.7,x,-73.3
COc1ccc(C(=O)Nc2ccc3nc(C)sc3c2)cc1OC,39.3,-19.9*,-0.5,-14.1,0.3,-39.3
SMILES,SR-BI DiI inh,Ecoli rRNA inh,PvdQ acylase,dFosB activator,Xi reactivation,SR-BI uptake up
O=C(Nc1n[nH]c(=S)s1)c1ccc2ccccc2c1,37.7,5.9,6.5,-13.4,0.1,-37.7
O=C(Nc1ncc(Cc2cccc(Cl)c2Cl)s1)c1ccc([N+](=O)[O-])cc1,66.0,x,-6.5,-0.7,x,-66.0
COc1cc(NC(=O)c2ccc(Br)cc2)c(OC)cc1NC(=O)c1ccccc1,57.1,8.6,0.1,3.1,0.0,-57.1
CS(=O)(=O)c1ccc2nc(NC(=O)c3cccc([N+](=O)[O-])c3)sc2c1,10.4,-10.0,3.1,0.7,0.0,-10.4
COc1cccc(/C=N/Nc2nc(Nc3ccc([N+](=O)[O-])cc3)nc(N3CCCC3)n2)c1O,87.4*,2.1,-11.2,66.9*,0.3,-87.4
COC(=O)c1ccc(OC(=O)c2cccs2)cc1,-21.1,2.9,55.0*,-0.5,0.3,21.1
Cc1cc(C(=O)N/N=C/c2ccc(-c3ccc([N+](=O)[O-])cc3C)o2)n[nH]1,39.9,-41.2*,0.7,3.2,-0.1,-39.9
COc1ccc2c(n1)Sc1nc3ccccc3nc1N2,25.7,1.1,-1.2,-18.3,68.3*,-25.7
c1cc2ccc3ccc(CN4CCOCC4)c4ccc(c1)c2c34,-3.4,x,-2.0,30.5*,x,3.4
CCOC(=O)Cc1csc(NC(=O)c2cc(C)on2)n1,-9.8,2.5,-14.6,0.7,0.0,9.8
COC(=O)c1cc(NC(=O)c2cc(-c3ccccc3Cl)oc2C(F)(F)F)ccc1N1CCOCC1,84.2*,-32.2*,-3.6,-20.0,0.1,-84.2
CCN(CC)C(=O)c1sc(NC(=O)c2c(OC)cccc2OC)c(C#N)c1C,93.9*,2.5,8.2,-1.7,0.0,-84.7
CCOc1[nH]n(-c2ccccc2)c(=O)c1C=NCc1ccncc1,-29.3,15.8,-14.4,-14.8,0.3,29.3
CC(C)C[C@H]1COc2cc(NCc3ccc(Cl)c(Cl)c3)ccc2S(=O)(=O)N1,x,-25.6*,x,x,0.0,x
Cc1cc(C)cc(NC(=O)Nc2ccc(-n3ccc(C(F)(F)F)n3)cc2)c1,29.5,-1.7,-15.3,13.8,0.1,-29.5
COc1ccccc1-n1c(SCC(=O)O)nc2c(sc(=S)n2-c2ccc(C)c(C)c2)c1=O,-13.5,-20.8*,-6.1,-3.3,0.2,13.5
O=S1(=O)N=CN(Cc2cccc(F)c2)c2ccccc21,-28.8,x,-0.8,-3.1,x,28.8
Cc1cccc(S(=O)(=O)N2C[C@@H](O)COC[C@@H]3O[C@@H](CC(=O)Nc4ccccc4)CC[C@H]32)c1,x,i,x,x,-0.1,x
NS(=O)(=O)c1ccc(NC(=O)Nc2ccc(Cl)cc2)cc1,13.9,-26.4*,2.2,3.4,0.0,-13.9
C[C@@H]1CCCCO[C@@H](CN(C)C(=O)Nc2ccc(F)cc2)[C@@H](C)CN([C@H](C)CO)C(=O)c2cc(NC(=O)Nc3ccc(C(F)(F)F)cc3)ccc2O1,x,7.9,x,x,0.4,x
CC(=O)Nc1ccc(S(=O)(=O)NC2=NCN(c3ccc([N+](=O)[O-])cc3)CN2)cc1,-27.6,10.8,8.2,23.9*,0.1,x
O=C(c1ccncc1)N1C[C@@H]2[C@H](c3ccccc31)[C@H](CO)N2C(=O)c1ccccc1F,x,4.5,x,x,0.3,x
